Data from ChEMBL document CHEMBL3352270, “Antimalarial activity of abietane ferruginol analogues possessing a phthalimide group” (Bioorg Med Chem Lett, 2014).
Values after ≈ are worked out from the molar mass of the structure shown.

Experiments:
Plasmodium falciparum [1] = experiment: microbe, parasite or virus in culture; assay type: functional, organism-based; details: K1, 72 h
HepG2 = experiment: Cytotoxicity against human HepG2 cells; assay type: functional, cell-based
BJ = experiment: Cytotoxicity against human BJ cells; assay type: ADME, cell-based
[2] = Selectivity index, ratio of cytotoxic EC50 against human cells to EC50 for Plasmodium falciparum 3D7; details: human cells (cell line not named)
Raji = experiment: Cytotoxicity against human Raji cells; assay type: functional, cell-based
Plasmodium falciparum [3] = experiment: microbe, parasite or virus in culture; assay type: functional, organism-based; details: 3D7, 72 h
HEK293 = experiment: Cytotoxicity against HEK293 cells; assay type: functional, cell-based; details: Homo sapiens
[4] = Selectivity index, ratio of cytotoxic EC50 against human cells to EC50 for Plasmodium falciparum K1; details: human cells (cell line not named)
Plasmodium falciparum [5] = experiment: Antimalarial activity against Plasmodium falciparum D10; assay type: functional
Plasmodium falciparum [6] = experiment: Antimalarial activity against chloroquine-sensitive Plasmodium falciparum D6; assay type: functional, organism-based
[7] = Selectivity index, ratio of cytotoxicity against CHO cells to IC50 for Plasmodium falciparum K1; assay type: toxicity, cell-based; details: hamster, read-out: Selectivity Index
Plasmodium falciparum [8] = experiment: Antimalarial activity against chloroquine-resistant Plasmodium falciparum K1; assay type: functional, organism-based
Plasmodium falciparum [9] = experiment: Antimalarial activity against Plasmodium falciparum D6; assay type: functional, organism-based
[10] = Selectivity index, ratio of cytotoxicity against CHO cells to IC50 for Plasmodium falciparum D10; assay type: toxicity, cell-based; details: hamster, read-out: Selectivity Index
Plasmodium falciparum [11] = experiment: Antimalarial activity against chloroquine-resistant Plasmodium falciparum W2; assay type: functional, organism-based
[12] = Selectivity index, ratio of cytotoxicity against human HepG2 cells to IC50 for Plasmodium falciparum K1; assay type: toxicity, cell-based; details: read-out: Selectivity Index
Plasmodium falciparum [13] = experiment: Antimalarial activity against Plasmodium falciparum K1; assay type: functional, organism-based
Method in brief: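 Chloroquine-resistant K1 strain of P. falciparum; […].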

[14] = Selectivity index, ratio of cytotoxicity against human HepG2 cells to IC50 for Plasmodium falciparum D10; assay type: toxicity, cell-based; details: read-out: Selectivity Index
[15] = Selectivity index, ratio of cytotoxicity against rat L6 cells to IC50 for Plasmodium falciparum K1; assay type: toxicity, cell-based; details: read-out: Selectivity Index

SMILES	EC50 (Plasmodium falciparum [1]) [µM]	EC50 (HepG2) [µM]	EC50 (BJ) [µM]	selectivity ratio [2]	EC50 (Raji) [µM]	EC50 (Plasmodium falciparum [3]) [µM]	EC50 (HEK293) [µM]	selectivity ratio [4]	IC50 (Plasmodium falciparum [5]) [µg/mL]	IC50 (Plasmodium falciparum [6]) [µg/mL]	selectivity ratio [7]	IC50 (Plasmodium falciparum [8]) [µM]	IC50 (Plasmodium falciparum [9]) [µg/mL]	selectivity ratio [10]	IC50 (Plasmodium falciparum [11]) [µg/mL]	selectivity ratio [12]	IC50 (Plasmodium falciparum [13]) [µg/mL]	selectivity ratio [14]	selectivity ratio [15]
CC(C)c1ccc2c(c1)CC[C@H]1[C@](C)(CN3C(=O)c4ccccc4C3=O)CCC[C@]21C	15	> 25	> 25	> 18.4	> 25	1.36	> 25												
CC(=O)c1cc2c(cc1C(C)C)CC[C@H]1[C@](C)(CN3C(=O)c4ccccc4C3=O)CCC[C@]21C	0.201	> 25	> 25	> 290	> 25	0.086	> 25	> 124											
CC(=O)Oc1cc2c(cc1C(C)C)CC[C@H]1[C@](C)(CN3C(=O)c4ccccc4C3=O)CCC[C@]21C	15	> 25	> 25	> 12	> 25	2.09	> 25												
CC(C)c1cc2c(cc1O)[C@@]1(C)CCC[C@@](C)(CN3C(=O)c4ccccc4C3=O)[C@@H]1CC2	4	> 25	> 25		> 25	15	> 25	> 6.3											
CC(C)c1cc2c(cc1O)[C@@]1(C)CCC[C@@](C)(CN)[C@@H]1CC2	15	> 25	17.4	2.6	> 25	6.67	> 25												
CC(C)c1cc2c(cc1O)[C@@]1(C)CCC[C@@](C)(CN3C(=O)c4c(Cl)c(Cl)c(Cl)c(Cl)c4C3=O)[C@@H]1CC2	15	> 25	> 25		> 25	15	> 25												
CC(=O)Oc1cc2c(cc1C(C)C)CC[C@H]1[C@](C)(CN3C(=O)c4c(Cl)c(Cl)c(Cl)c(Cl)c4C3=O)CCC[C@]21C	15	> 25	> 25		> 25	15	> 25												
CC(=O)Oc1cc2c(cc1C(C)C)C(=O)C[C@H]1[C@](C)(CN3C(=O)c4c(Cl)c(Cl)c(Cl)c(Cl)c4C3=O)CCC[C@]21C	15	> 25	> 25		> 25	15	> 25												
CC(=O)Oc1cc2c(cc1C(C)C)/C(=N/NS(=O)(=O)c1ccc(C)cc1)C[C@H]1[C@](C)(CN3C(=O)c4c(Cl)c(Cl)c(Cl)c(Cl)c4C3=O)CCC[C@]21C	15	> 25	> 25		> 25	15	> 25												
CC(C)c1cc2c(cc1O)[C@@]1(C)CCC[C@@](C)(C=O)[C@@H]1CC2 [18-OXOFERRUGINOL]	15	> 25	> 25		> 25	15	> 25												
CCN(CC)CCCC(C)Nc1ccnc2cc(Cl)ccc12 (stereo not given) [CHLOROQUINE]	0.69	> 25	> 25		> 25	0.023	> 25												
CC(C)c1cc2c(cc1O)[C@@]1(C)CCCC(C)(C)[C@@H]1CC2 [FERRUGINOL]	1.33	> 25	19.6	4.6	11.5	2.47	> 25	8.6	< 1	4.2 (≈ 14.7 µM)	> 65	0.9	1.95 (≈ 6.81 µM)	> 65	3.5 (≈ 12.2 µM)	> 65	< 1	> 65	15.6
CC(C)=CCC[C@]1(C)C=Cc2c(O)c3c(c(CC=C(C)C)c2O1)O[C@]12C(=C[C@@H]4C[C@H]1C(C)(C)O[C@@]2(C/C=C(/C)C(=O)O)C4=O)C3=O [GAMBOGIC ACID]		< 2	0.21		0.24		0.21												
